According to ChEMBL document CHEMBL1133481, “Resistance-modifying agents. 8. Inhibition of O(6)-alkylguanine-DNA alkyltransferase by O(6)-alkenyl-, O(6)-cycloalkenyl-, and O(6)-(2-oxoalkyl)guanines and potentiation of temozolomide cytotoxicity in vitro by O(6)-(1-cyclopentenylmethyl)guanine” (J Med Chem, 2000):
Residue numbers refer to the chain shown, from its start. pIC50: −log10 of the molar value. “And” between values parts separate entries of the source, which are not always exact repeats. Identical values can stand only once.

Columns and labels:
[1] = system: COLO 205; experiment: Cytotoxicity of compound in COLO 205 cell line; type: functional, cell-based; details: Homo sapiens
In short: (§1)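 Colony-forming assay: exponentially growing cells were preincubated 1 h with 10 µM AGT inactivator (0.1% DMSO), then given temozolomide 0–1000 µM final (1% DMSO) for 4 h at 37 °C. Cells were then plated: HT29 on plastic, Colo205 in 0.15% agarose, with inactivator kept at 10 µM. After about 2 weeks, colonies were stained (crystal violet for HT29, MTT for Colo205) and counted. Temozolomide IC50 is mean ± SD of 3 independent experiments.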

[2] = system: HT-29; experiment: Cytotoxicity of compound in HT-29 cell line; type: functional, cell-based; details: Homo sapiens; in short: as §1
[3] = molecular target: T1, Methylated-DNA--protein-cysteine methyltransferase (Homo sapiens, UniProt P16455); experiment: (§2) concentration required to reduce AGT activity to 50% of control rate in intact HT-29 human colorectal carcinoma cells.; type: cell-based
T1 sequence (P16455 whole entry): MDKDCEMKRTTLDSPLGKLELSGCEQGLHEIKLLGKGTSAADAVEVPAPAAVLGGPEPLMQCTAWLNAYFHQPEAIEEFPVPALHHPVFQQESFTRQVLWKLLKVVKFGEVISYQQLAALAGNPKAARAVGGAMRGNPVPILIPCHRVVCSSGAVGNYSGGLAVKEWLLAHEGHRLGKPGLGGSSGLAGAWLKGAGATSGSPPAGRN
In short: (§3)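 HT29 cells were grown 3 days in EMEM with 10% FCS, then exposed for 4 h to inactivator in serum-free EMEM (DMSO final 1% or 0.1%). Cells were trypsinized, washed and counted by trypan blue; pellets of 10⁷ cells were homogenized in Tris-HCl pH 8.3 buffer with EDTA, DTT and 200 mM NaCl. AGT activity was assayed in the extracts, and the concentration depleting whole-cell AGT activity by 50% was calculated.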

[4] = molecular target: T1, Methylated-DNA--protein-cysteine methyltransferase; experiment: Inhibition of AGT activity to 50% of control rate in HT-29 cell extract; type: cell-free
[5] = molecular target: T2, Methylated-DNA--protein-cysteine methyltransferase (Homo sapiens) (UniProt P16455); experiment: Percent AGT inactivation in HT-29 cell extract at 1 mM; type: cell-based
T2 sequence (whole entry): T1 sequence (P16455 whole entry)

[6] = molecular target: T1, Methylated-DNA--protein-cysteine methyltransferase; experiment: concentration required to reduce AGT activity to 50% of control rate in HT-29 cell extract.; type: cell-based
In short: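 HT29 cell extract AGT assay; IC50 is the inhibitor concentration reducing AGT activity to 50% of the control rate.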

[7] = molecular target: T2, Methylated-DNA--protein-cysteine methyltransferase (Homo sapiens); experiment: Percent of AGT inactivation in HT-29 cell extract at 1 mM concentration.
[8] = system: T3, Methylated-DNA--protein-cysteine methyltransferase (Homo sapiens), P16455 [Y158H]; experiment: Compound was evaluated for inactivation of Y158H mutant AGT
T3 sequence (whole entry): T1 sequence (P16455 whole entry) with Y158H
In short: (§4)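 Recombinant wild-type or mutant (P140K, Y158H, G160R, G156A) AGT, made in E. coli with an N-terminal His6 tag and purified by metal affinity, was preincubated with inhibitor for 30 min at 37 °C in 50 mM Tris-HCl pH 7.5, 0.1 mM EDTA, 5 mM DTT and hemocyanin. Residual activity was measured over a further 30 min with methylated DNA substrate. ED50 was read from a plot of % activity lost against inhibitor amount, with a maximum of […] inhibitor.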

[9] = molecular target: T2, Methylated-DNA--protein-cysteine methyltransferase (Homo sapiens); experiment: Compound was evaluated for inactivation of 156A mutant AGT; in short: as §4
[10] = system: T4, Methylated-DNA--protein-cysteine methyltransferase (Homo sapiens), P16455 [P140K]
T4 sequence (whole entry): T1 sequence (P16455 whole entry) with P140K

[11] = system: T5, Methylated-DNA--protein-cysteine methyltransferase (Homo sapiens), P16455 [G160R]
T5 sequence (whole entry): T1 sequence (P16455 whole entry) with G160R

[12] = molecular target: T1, Methylated-DNA--protein-cysteine methyltransferase; experiment: as §2; type: cell-based; in short: as §3; remark: listed apart in the source
[13] = molecular target: T1, Methylated-DNA--protein-cysteine methyltransferase; experiment: concentration required to reduce AGT activity to 50% of control rate in intact HT-29 human colorectal carcinoma cells; type: cell-based; in short: as §3
[14] = system: T4, Methylated-DNA--protein-cysteine methyltransferase (Homo sapiens), P16455 [P140K]; experiment: Compound was evaluated for inactivation of P140K mutant AGT; in short: as §4
[15] = system: T5, Methylated-DNA--protein-cysteine methyltransferase (Homo sapiens), P16455 [G160R]; experiment: Compound was evaluated for inactivation of G160R mutant AGT; in short: as §4
[16] = molecular target: T2, Methylated-DNA--protein-cysteine methyltransferase (Homo sapiens); experiment: Compound was evaluated for inactivation of Wild type AGT; in short: as §4
[17] = system: HT-29; experiment: Level of AGT activity in HT-29 cell line; type: functional, cell-based; details: Homo sapiens
[18] = system: COLO 205; experiment: Level of AGT activity in COLO 205 cell line; type: functional, cell-based; details: Homo sapiens

Compound `Cn1nnc2c(C(N)=O)ncn2c1=O.Nc1nc(OCc2ccccc2)c2[nH]cnc2n1` has a pIC50 [1] of 4.85 and a pIC50 [2] of 4.07.
With `C#CCOc1nc(N)nc2nc[nH]c12` the pIC50 [3] was 4.94 and 4.92 and the pIC50 [4] was 4.70.
Compound `C=C(CC)COc1nc(N)nc2[nH]cnc12` has a pIC50 [4] of 4.80.
Compound `CCC(COc1nc(N)nc2[nH]cnc12)(OC)OC` has an Inactivation [5] of 0% and a pIC50 [4] of under 3.00.
With `CCCCCCCOc1nc(N)nc2[nH]cnc12` the Inactivation [5] was 10% and the pIC50 [4] was under 4.00.
Compound `CC/C=C/CCOc1nc(N)nc2[nH]cnc12` has an Inactivation [5] of 88%.
Work on `Nc1nc(OCC2CCC2)c2[nH]cnc2n1` yielded a pIC50 [6] of under 3.00 and an Inactivation [7] of 34%.
Work on `COC(COc1nc(N)nc2nc[nH]c12)(OC)c1ccccc1` yielded a pIC50 [4] of under 3.00.
`CC1(C)OCC(COc2nc(N)nc3[nH]cnc23)O1` (stereo not drawn) was tested, and the Inactivation [5] was 0% and the pIC50 [4] was under 3.00.
Compound `CC(C)CCOc1nc(N)nc2nc[nH]c12` has a pIC50 [6] of under 3.00.
For `Nc1nc(OCc2ccccc2)c2nc[nH]c2n1`, the ED50 [8] was 620 µM, the ED50 [9] was 60 µM and the ED50 [10] was over 1500 µM. It also gave an ED50 [11] of 4.7 µM.
In the case of `Nc1nc(OCC(=O)c2ccccc2)c2[nH]cnc2n1`, the pIC50 [6] was under 3.00 and the Inactivation [5] was 0%.
In the case of `CCCOc1nc(N)nc2nc[nH]c12`, the pIC50 [6] was under 3.00.
With `CC(=O)COc1nc(N)nc2[nH]cnc12` the pIC50 [3] was 4.02 and 3.92 and the pIC50 [4] was 3.72.
`Nc1nc(OCC2=CCCCC2)c2[nH]cnc2n1` gave a pIC50 [4] of 5.80.
`C=CCOc1nc(N)nc2nc[nH]c12` was tested, and the pIC50 [12] was 5.29, the pIC50 [3] was 5.57 and the pIC50 [4] was 5.07.
`Nc1nc(OCC2=CCCC2)c2[nH]cnc2n1` showed a pIC50 [13] of 6.70 and a pIC50 [4] of 6.41.
`Nc1nc(OCC2CCCCC2)c2nc[nH]c2n1` showed a pIC50 [6] of under 3.00 and an Inactivation [5] of 0%.
Work on `CC(C)C(=O)COc1nc(N)nc2nc[nH]c12` yielded a pIC50 [6] of under 3.00 and an Inactivation [7] of 31%.
For `CC(C)CCOc1nc(N)nc2[nH]cnc12`, the Inactivation [7] was 24%.
With `CCOC(C)(COc1nc(N)nc2[nH]cnc12)OCC` the Inactivation [5] was 0% and the pIC50 [4] was under 3.00.
`Nc1nc(OCC2=CCC2)c2[nH]cnc2n1` gave a pIC50 [4] of 6.26.
In the case of `C=C(C)COc1nc(N)nc2nc[nH]c12`, the pIC50 [3] was 4.87 and 5.00 and the pIC50 [4] was 4.60.
`CC/C=C\CCOc1[nH]c(N)nc2ncnc1-2` showed a pIC50 [6] of under 3.00 and an Inactivation [7] of 32%.
`CCCCOc1nc(N)nc2[nH]cnc12` was tested, and the pIC50 [4] was 3.31.
For `CCC(=O)COc1nc(N)nc2nc[nH]c12`, the pIC50 [3] was 4.02 and 4.03 and the pIC50 [4] was 3.82.
Compound `Nc1nc(OCCc2ccccc2)c2nc[nH]c2n1` has a pIC50 [4] of 3.26.
For `CC(C)C1(COc2nc(N)nc3[nH]cnc23)OCCO1`, the Inactivation [5] was 54%.
`Nc1nc(OCC2=CCCC2)c2nc[nH]c2n1` was tested, and the ED50 [14] was over 1500 µM, the ED50 [8] was 1500 µM and the ED50 [9] was 113 µM. It also gave an ED50 [15] of 13 µM and an ED50 [16] of 0.3 µM.
`COC(COc1[nH]c(N)nc2ncnc1-2)(OC)c1ccccc1` was tested, and the Inactivation [5] was 0%.
`CCCOc1nc(N)nc2[nH]cnc12` gave an Inactivation [7] of 24%.
With `C=C(C)[C@H]1CC=C(COc2nc(N)nc3[nH]cnc23)CC1` the pIC50 [4] was 5.59.
`CCOc1nc(N)nc2[nH]cnc12` was tested, and the Inactivation [5] was 0%.
Compound `COc1nc(N)nc2nc[nH]c12` [METHYLGUANINE] has a pIC50 [13] of 3.61 and a pIC50 [4] of 3.37.
Compound `C=C(COc1nc(N)nc2[nH]cnc12)C(C)C` has a pIC50 [6] of under 3.00 and an Inactivation [7] of 22%.
With `CCCCCCOc1[nH]c(N)nc2ncnc1-2` the pIC50 [4] was 3.26.
With `CCCCCOc1nc(N)nc2[nH]cnc12` the pIC50 [4] was 3.00.
`C=CCCCCOc1nc(N)nc2[nH]cnc12` was tested, and the Inactivation [5] was 65%.
Compound `CCOc1nc(N)nc2nc[nH]c12` has a pIC50 [4] of under 3.00.
In the case of `C=C(COc1nc(N)nc2nc[nH]c12)c1ccccc1`, the pIC50 [3] was 4.43 and 4.40 and the pIC50 [4] was 4.11.
`Cn1nnc2c(C(N)=O)ncn2c1=O` [TEMOZOLOMIDE] gave a Level [17] of 908 fM/mg, a Level [18] of 1160 fM/mg and a pIC50 [1] of 3.46. It also gave a pIC50 [2] of 3.02.
Work on `Nc1nc(OCC2CCCC2)c2nc[nH]c2n1` yielded a pIC50 [6] of under 3.00 and an Inactivation [7] of 0%.
With `Nc1nc(Oc2cccs2)c2[nH]cnc2n1` the pIC50 [4] was 8.52.
`Nc1nc(OCC2CC=CCC2)c2[nH]cnc2n1` (stereo not drawn) was tested, and the pIC50 [6] was under 3.00 and the Inactivation [7] was 32%.
`Cn1nnc2c(C(N)=O)ncn2c1=O.Nc1nc(OCC2=CCCC2)c2[nH]cnc2n1` was tested, and the pIC50 [1] was 4.44 and the pIC50 [2] was 3.52.
